# From PubChem BioAssay AID624066 (The Scripps Research Institute Molecular Screening Center, 2012)
# Several values for one entry are separate records, joined by “and”; a condition that tells them apart may be missing. Equal values may be shown once. Activity calls are given as the source filed them.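 Rule for the calls: active = IC50 of 10 µM or lower; inactive = IC50 above 10 µM.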
# Target: Insulin-degrading enzyme (Homo sapiens) (UniProt P14735)
# Assay: IDE inhibitors with FRET1 peptide substrate, late-stage follow-up, artefact control for IDE inhibitor project, biochemical, fluorogenic FRET1 peptide, fluorescence, powder samples (AID 624066)
# Conditions: recombinant IDE
# In short: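 Assay system – purified recombinant wild-type IDE · Input – IDE at 1 nM final, roughly EC80 · Buffer or medium – HEPES/NaCl/MgCl2 buffer, pH 7.4, 0.1% BSA · Incubation – continuous kinetic reading every 2 min over 2 h at 22 °C · Technique – fluorescence, ex 335 nm, em 385 nm · Control set – DMSO-only wells as 100%, enzyme-free wells as 0%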
# Insulin-degrading enzyme (Homo sapiens), sequence (P14735 whole entry, looked up): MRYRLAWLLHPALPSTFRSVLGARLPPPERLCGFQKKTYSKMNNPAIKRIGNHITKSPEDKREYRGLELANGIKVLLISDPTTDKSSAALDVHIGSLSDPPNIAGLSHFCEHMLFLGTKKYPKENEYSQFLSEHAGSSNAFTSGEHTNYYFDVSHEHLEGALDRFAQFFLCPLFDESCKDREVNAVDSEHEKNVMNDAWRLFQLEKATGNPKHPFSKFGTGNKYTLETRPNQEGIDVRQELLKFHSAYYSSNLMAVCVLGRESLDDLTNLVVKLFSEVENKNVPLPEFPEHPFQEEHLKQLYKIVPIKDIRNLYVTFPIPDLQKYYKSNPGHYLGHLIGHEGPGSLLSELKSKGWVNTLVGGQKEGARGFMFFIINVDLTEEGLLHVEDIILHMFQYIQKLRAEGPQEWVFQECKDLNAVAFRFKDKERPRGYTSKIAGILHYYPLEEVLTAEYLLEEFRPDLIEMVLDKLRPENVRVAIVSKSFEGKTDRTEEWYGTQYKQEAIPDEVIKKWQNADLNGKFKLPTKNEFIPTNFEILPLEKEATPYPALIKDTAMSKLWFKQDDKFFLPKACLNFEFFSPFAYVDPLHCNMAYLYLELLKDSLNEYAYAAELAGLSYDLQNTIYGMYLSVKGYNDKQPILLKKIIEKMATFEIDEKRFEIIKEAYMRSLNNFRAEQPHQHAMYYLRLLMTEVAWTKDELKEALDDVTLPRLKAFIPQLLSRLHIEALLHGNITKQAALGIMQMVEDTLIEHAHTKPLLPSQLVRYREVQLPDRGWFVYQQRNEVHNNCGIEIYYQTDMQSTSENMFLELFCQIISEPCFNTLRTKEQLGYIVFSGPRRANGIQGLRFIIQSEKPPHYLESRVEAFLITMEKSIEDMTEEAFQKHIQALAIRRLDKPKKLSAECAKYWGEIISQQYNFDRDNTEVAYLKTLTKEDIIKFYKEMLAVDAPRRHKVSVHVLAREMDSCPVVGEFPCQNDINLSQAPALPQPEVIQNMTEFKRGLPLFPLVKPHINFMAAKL
row,IC50,Compound
1,> 10 µM (inactive),O=C(c1ccc2c(c1)OCCO2)N1CCCN(C(=O)C2COc3ccccc3C2)CC1 (stereo unspecified)
2,> 10 µM (inactive),COc1ccc(C(=O)N2CCCN(C(=O)C3COc4ccccc4O3)CC2)cc1OC (stereo unspecified)
3,> 10 µM (inactive),O=C(c1ccc2c(c1)OCCO2)N1CCN(C(=O)C2CCc3ccccc3O2)CC1 (stereo unspecified)
4,> 100 µM (inactive),O=C(Nc1cccc(C(F)(F)F)c1)c1csc(Cc2cccc(C(F)(F)F)c2)n1
5,> 10 µM (inactive),O=C(c1ccc2c(c1)OCO2)N1CCN(C(=O)C2CCc3ccccc3O2)CC1 (stereo unspecified)
6,inactive,Clc1cccc(-c2nnc(SCc3nc4ccccc4[nH]3)n2-c2ccccc2)c1
7,inactive,CCOc1ccc2[nH]c3c(N4CCN(C(=O)c5ccco5)CC4)ncnc3c2c1
8,> 10 µM (inactive),O=C(c1ccc2c(c1)OCCO2)N1CCCN(C(=O)C2CCc3ccccc3O2)CC1 (stereo unspecified)
9,> 10 µM (inactive),O=C(c1ccc2c(c1)OCCO2)N1CCN(C(=O)C2COc3ccccc3C2)CC1 (stereo unspecified)
10,> 10 µM (inactive),O=C(c1ccc2c(c1)OCO2)N1CCN(C(=O)[C@@H]2COc3ccccc3O2)CC1
11,5 µM,O=C(O)c1ccccc1NS(=O)(=O)c1cccc(-n2sc3ccccc3c2=O)c1
12,> 100 µM (inactive),CCN(CC)c1ccc(/C=C2\C(=N)N3N=C(CC(=O)N4CCOCC4)SC3=NC2=O)cc1
13,> 10 µM (inactive),COc1ccc(C(=O)N2CCCN(C(=O)C3COc4ccccc4C3)CC2)cc1OC (stereo unspecified)
14,> 10 µM (inactive),O=C(c1ccc2c(c1)OCO2)N1CCCN(C(=O)C2COc3ccccc3O2)CC1 (stereo unspecified)
15,> 100 µM (inactive),O=C(Nc1cc(C(F)(F)F)cc(C(F)(F)F)c1)c1csc(-c2ccncc2)n1
16,0.2 µM,O=c1c2ccccc2sn1-c1cc(S(=O)(=O)N2CCOCC2)ccc1N1CCOCC1
17,> 10 µM (inactive),COc1ccc(C(=O)N2CCCN(C(=O)C3CCc4ccccc4O3)CC2)cc1OC (stereo unspecified)
18,> 100 µM (inactive),Cn1c(SCc2nc3ccccc3[nH]2)nnc1-c1cccc(Cl)c1
19,> 100 µM (inactive),COc1ccc(NC(=O)CSc2nnc(CN3CCOCC3)n2C)cc1Cl
20,> 100 µM (inactive),Cc1nc(-c2cccnc2)sc1C(=O)Nc1cccc(C(F)(F)F)c1
21,> 100 µM (inactive),COc1ccc(-c2nc(C(=O)Nc3cccc(C(F)(F)F)c3)cs2)cc1
22,> 100 µM (inactive),Cc1ccc(NC(=O)CSc2nnc(-c3cccc(Cl)c3)n2Cc2ccco2)c(C)c1
23,> 100 µM (inactive),O=C(CSc1nnc(-c2cccc(Cl)c2)n1Cc1ccco1)Nc1ccccc1C(F)(F)F
24,inactive,Cc1ccc(C)c(N2C(=N)S/C(=C\c3ccc(-c4ccccc4C(=O)O)o3)C2=O)c1
25,> 10 µM (inactive),O=C(c1ccc2c(c1)OCO2)N1CCN(C(=O)[C@H]2COc3ccccc3O2)CC1

row,IC50,Compound
1,> 100 µM (inactive),O=C(CSc1nnc(-c2cccc(Cl)c2)n1Cc1ccco1)Nc1ccc2c(c1)OCCO2
2,0.4 µM,Cn1c(=O)c(C(=O)CN2CCCc3ccccc32)c(N)n(Cc2ccccc2)c1=O
3,> 100 µM (inactive),Cc1ccc(-c2nc(C(=O)Nc3cccc(C(F)(F)F)c3)cs2)cc1
4,5 µM,O=C(Nc1cccc(C(F)(F)F)c1)c1csc(-c2ccncc2)n1
5,> 10 µM (inactive),COc1cc(/C=C2\SC(=S)N(NC(C)=O)C2=O)ccc1OC(=O)c1ccco1
6,> 100 µM (inactive),O=C(Nc1cccc(C(F)(F)F)c1)c1csc(-c2cccc(C(F)(F)F)c2)n1
7,> 10 µM (inactive),O=C(c1ccc2c(c1)OCO2)N1CCCN(C(=O)C2COc3ccccc3C2)CC1 (stereo unspecified)
8,> 100 µM (inactive),O=C(C1CC1)N1CCN(c2ccnc3cc(Cl)ccc23)CC1
9,6.4 µM,COc1cccc(-c2nnc(SCc3nc4ccccc4[nH]3)n2Cc2ccco2)c1
10,> 10 µM (inactive),COc1ccc(C(=O)N2CCN(C(=O)C3CCc4ccccc4O3)CC2)cc1OC (stereo unspecified)
11,> 10 µM (inactive),O=C(c1ccc2c(c1)OCO2)N1CCCN(C(=O)C2CCc3ccccc3O2)CC1 (stereo unspecified)
12,> 100 µM (inactive),CC(Sc1nnc(-c2cccnc2)n1-c1ccccc1F)C(=O)N1CCCc2ccccc21 (stereo unspecified)
13,> 10 µM (inactive),O=C(c1ccc2c(c1)OCCO2)N1CCCN(C(=O)C2COc3ccccc3O2)CC1 (stereo unspecified)
14,5 µM,Clc1cccc(-c2nnc(SCc3nc4ccccc4[nH]3)n2Cc2ccco2)c1
15,> 100 µM (inactive),O=C(Nc1ccc2oc(-c3cccnc3)nc2c1)c1ccc2c(c1)OCCO2
16,5 µM,Cc1c(CCC(=O)NCCCn2ccnc2)c(=O)oc2cc3oc4c(c3cc12)CCCC4
17,> 100 µM (inactive),Nc1c(C(=O)Nc2nccs2)sc2nc(-c3cccs3)cc(C(F)(F)F)c12
18,> 100 µM (inactive),O=C(CSc1nnc(-c2cccc(Cl)c2)n1Cc1ccco1)Nc1ccc2cn[nH]c2c1
19,> 100 µM (inactive),O=C(CSc1nnc(-c2cccc(Cl)c2)n1Cc1ccco1)c1ccc2ccccc2c1
20,> 10 µM (inactive),O=C(c1ccc2c(c1)OCO2)N1CCN(C(=O)C2COc3ccccc3C2)CC1 (stereo unspecified)
21,> 10 µM (inactive),O=C(c1ccc2c(c1)OCCO2)N1CCN(C(=O)C2COc3ccccc3O2)CC1 (stereo unspecified)
22,9 µM and 6.4 µM,Cc1cccc(-c2nnc(SCc3nc4ccccc4[nH]3)n2Cc2ccco2)c1
23,> 10 µM (inactive),COc1ccc(C(=O)N2CCN(C(=O)C3COc4ccccc4C3)CC2)cc1OC (stereo unspecified)
24,> 10 µM (inactive),O=C(c1ccc2c(c1)OCO2)N1CCN(C(=O)C2COc3ccccc3O2)CC1 (stereo unspecified)
25,> 100 µM (inactive),O=C(Nc1cccc(C(F)(F)F)c1)c1csc(-c2ccccc2)n1

row,Compound,IC50
1,COc1ccc(C(=O)N2CCN(C(=O)C3COc4ccccc4O3)CC2)cc1OC (stereo unspecified),1.2 µM and > 10 µM (inactive) and > 100 µM (inactive)
